ChEMBL document CHEMBL1157613, “Salicylic acid based small molecule inhibitor for the oncogenic Src homology-2 domain containing protein tyrosine phosphatase-2 (SHP2)” (J Med Chem, 2010)
Calls of active or inactive are those of the source. No cut-off for these calls is given here.

Molecular target: T1, Tyrosine-protein phosphatase non-receptor type 11 (Homo sapiens, UniProt Q06124)
T1 sequence (Q06124 whole entry): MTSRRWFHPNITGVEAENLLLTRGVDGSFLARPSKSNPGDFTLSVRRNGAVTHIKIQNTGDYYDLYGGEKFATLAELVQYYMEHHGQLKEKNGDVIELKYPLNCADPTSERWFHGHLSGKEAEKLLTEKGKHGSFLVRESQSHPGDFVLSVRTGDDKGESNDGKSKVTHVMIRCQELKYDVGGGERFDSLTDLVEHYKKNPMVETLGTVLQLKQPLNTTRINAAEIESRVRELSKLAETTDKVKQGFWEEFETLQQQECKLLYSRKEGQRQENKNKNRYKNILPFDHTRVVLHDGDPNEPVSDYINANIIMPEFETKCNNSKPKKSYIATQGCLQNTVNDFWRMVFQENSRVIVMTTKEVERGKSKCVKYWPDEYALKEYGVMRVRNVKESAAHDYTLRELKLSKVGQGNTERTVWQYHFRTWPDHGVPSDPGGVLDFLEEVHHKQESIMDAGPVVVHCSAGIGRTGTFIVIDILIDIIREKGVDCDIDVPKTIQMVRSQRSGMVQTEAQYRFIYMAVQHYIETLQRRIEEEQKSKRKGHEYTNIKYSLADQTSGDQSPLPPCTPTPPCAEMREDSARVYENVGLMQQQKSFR
Experiment: Inhibition of SHP2 […] expressed in Escherichia coli BL21 (DE3) assessed as inhibition of p-nitrophenyl phosphate hydrolysis at pH 7 by spectrophotometry

| IC50 [µM] | SMILES |
| --- | --- |
| 9.1 | Cn1c(-c2ccccc2)c(-c2cn(CC(=O)Nc3nc4ccccc4s3)nn2)c2cc(C(=O)O)c(O)cc21 |
| 86 | Cn1c(-c2ccccc2)c(-c2cn(CCC(=O)Nc3ccccc3)nn2)c2cc(C(=O)O)c(O)cc21 |
| 10.4 | Cn1c(-c2ccccc2)c(-c2cn(CC(=O)NC3c4ccccc4-c4ccccc43)nn2)c2cc(C(=O)O)c(O)cc21 |
| 7.8 | Cn1c(-c2ccccc2)c(-c2cn(CC(=O)Nc3ccc(N4CCOCC4)cc3)nn2)c2cc(C(=O)O)c(O)cc21 |
| 12 | Cn1c(-c2ccccc2)c(-c2cn(CCCC(=O)Nc3ccc(-c4ccccc4)cc3)nn2)c2cc(C(=O)O)c(O)cc21 |
| 8 | Cn1c(-c2ccccc2)c(-c2cn(CCCCC(=O)N3c4ccccc4Sc4ccccc43)nn2)c2cc(C(=O)O)c(O)cc21 |
| 212 | C#Cc1c(-c2ccccc2)n(C)c2cc(O)c(C(=O)O)cc12 |
| 9.3 | Cn1c(-c2ccccc2)c(-c2cn(CC(=O)Nc3ccc(-c4ccccc4)cc3)nn2)c2cc(C(=O)O)c(O)cc21 |

Molecular target: T2, Tyrosine-protein phosphatase non-receptor type 11 (Homo sapiens) (UniProt Q06124)
T2 sequence (whole entry): T1 sequence (Q06124 whole entry)
Experiment: Inhibition of SHP2-dependent ERK1/2 activation in EGF-stimulated HEK293 cells assessed as phosphorylated ERK1/2 level at 20 uM treated for 3 hrs before EGF challenge measured after 60 mins of EGF stimulation by immunoblot analysis
Type: cell-based
In short: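 HEK293 cells in DMEM with 10% FCS, 4 × 10^5 per well, grown 24 h. They were serum-deprived 16 h, given vehicle or compound at 0-20 μM for 3 h, then stimulated with EGF 2 ng/mL for 60 min. Lysates (30 μg) were run on 10% SDS-PAGE and immunoblotted for phospho-ERK1/2, normalised to total ERK1/2.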

| inhibition | SMILES |
| --- | --- |
| inactive | Cn1c(-c2ccccc2)c(-c2cn(CCC(=O)Nc3ccccc3)nn2)c2cc(C(=O)O)c(O)cc21 |
